Source: ChEMBL document CHEMBL4304791, “DABMA: A Derivative of ABMA with Improved Broad-Spectrum Inhibitory Activity of Toxins and Viruses” (ACS Med Chem Lett, 2019)
Active and inactive are the calls of the source. The rule behind the calls is not given here.

How the values were obtained:
[1] = test system: A549; experiment: Inhibition of diphtheria induced toxicity in human A549 cells assessed as protection fold at 30 uM incubated for 20 hrs followed by replacement of [14c]-Leucine containing medium and measured after 4 hrs by liquid scintillation analysis relative to ABMA; format: functional
Procedure, shortened: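 Single-concentration screen: 30 μM compound on A549 cells with increasing DT concentrations, read as protein synthesis inhibition. Protection fold was calculated with ABMA as the positive control.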

[2] = test system: Lyssavirus rabies; experiment: Antiviral activity against RABV infected in BSR cells preincubated for 4 hrs followed by viral infection and further incubated with compounds for 24 hrs by immunostaining-based assay; format: functional, organism-based
Procedure, shortened: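 BSR cells were pretreated 4 h with compound, then infected with RABV (MOI = 14) for 1 h. Cells were washed and kept with compound for 24 h, then fixed and immunostained for the RABV ribonucleocapsid (RNP). Nuclei and RNP images from 15 fields per well (>10,000 cells) were used to calculate percent inhibition.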

[3] = test system: A549; experiment: Selectivity index, ratio of CC50 for cytotoxicity against human A549 cells to EC50 for cytoprotective activity in diphtheria-induced cytotoxicity in human A549 cells
[4] = test system: A549; experiment: Cytoprotection activity against diphtheria toxin-induced cytotoxicity against human A549 cells assessed as effect on protein synthesis incubated for 20 hrs followed by replacement of [14c]-Leucine containing medium and measured after 4 hrs by liquid scintillation analysis; format: functional, cell-based
Procedure, shortened: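 A549 cells were incubated with compound and then challenged with increasing DT concentrations. DT cytotoxicity was read as protein synthesis inhibition. Data are mean of duplicate wells ± SD from one representative experiment (n = 3).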

[5] = Cytotoxicity against human A549 cells assessed as reduction in cell viability incubated for 24 hrs by Alamar blue assay; format: cell-based
Procedure, shortened: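 A549 cytotoxicity by Alamar Blue viability assay; duplicate wells, mean ± SD, one representative experiment (n = 3).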

[6] = test system: A549; experiment: Inhibition of diphtheria induced toxicity in human A549 cells assessed as protection factor at 0.15 nM incubated for 20 hrs followed by replacement of [14c]-Leucine containing medium and measured after 4 hrs by liquid scintillation analysis relative to untreated control; format: functional
Procedure, shortened: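 A549 cells were incubated with Baf A1 (0.15 nM), DABMA (15 μM), both, or DMSO vehicle before DT was added, with the compounds kept present throughout. Toxin protection was read as protein synthesis and expressed as protection factor.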

[7] = test system: A549; experiment: Induction of lysosomal activation in human A549 cells incubated for 2 hrs by LysoTracker Red staining based confocal microscopic analysis; format: functional, cell-based
Procedure, shortened: (§1)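 A549 cells were pretreated 2 h with compound (30 or 60 μM) or DMSO, then stained with LysoTracker Deep Red (50 nM, 30 min) plus Hoechst. Intensity was read from 3 × 3 fields per well (10,000 cells/well) by imaging reader; mean ± SEM, n = 4; confocal images.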

[8] = test system: A549; experiment: Induction of lysosomal activation in human A549 cells at 30 uM incubated for 2 hrs by LysoTracker Red staining based confocal microscopic analysis; format: functional, cell-based; procedure, shortened: as §1
[9] = test system: Vero; experiment: Inhibition of TcdB-induced cytotoxicity against African green monkey Vero cells assessed as reduction in toxin-induced cell rounding at 30 uM in presence of TcdB after 4 hrs by inverted microscopic analysis; format: functional, cell-based; details: Chlorocebus sabaeus
Procedure, shortened: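 Vero cells were given compound (30 μM) or DMSO, then increasing doses of TcdB for 4 h or TcsL for 16 h. Cell rounding was imaged by inverted microscope. Rounded cells were counted and normalised to total Hoechst-counterstained cells (>100 cells per treatment).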

[10] = test system: L929; experiment: Cytoprotective activity in Pseudomonas aeruginosa exotoxin-induced toxicity in mouse L929 cells assessed as protection of protein synthesis after 18 hrs followed by replacement of [14c]-Leucine containing medium and measured after 4 hrs by liquid scintillation analysis by liquid scintillation analysis; format: functional, cell-based
Procedure, shortened: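 L929 cells were intoxicated with increasing doses of Pseudomonas exotoxin A for 18 h with compound (30 μM) or DMSO present. Protein synthesis was measured; duplicate wells, mean ± SD, one representative experiment (n = 3).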

[11] = test system: A549; experiment: Induction of lysosomal activation in human A549 cells at 60 uM incubated for 2 hrs by LysoTracker Red staining based confocal microscopic analysis; format: functional, cell-based; procedure, shortened: as §1
[12] = test system: A549; experiment: Increase in cholesterol accumulation in human A549 cells at 60 uM incubated for 18 hrs by choelesterol-avid filipin-3 staining based confocal microscopic analysis; format: functional, cell-based
Procedure, shortened: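 A549 cells were treated 18 h with compound or DMSO, fixed, and stained with Filipin III for cholesterol. Confocal imaging; fluorescence quantified in >30 cells (mean ± SEM), unpaired t test versus DMSO.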

SMILES | fold change (FC) [1] | also measured
Cn1c(CNC23CC4CC(CC(C4)C2)C3)cc2ccccc21 | 0.21 | –
O=[N+]([O-])c1cccc(CNC23CC4CC(CC(C4)C2)C3)c1 | 5.7 | –
Cn1c(CNC2C3CC4CC(C3)CC2C4)cc2ccccc21 (stereo not given) | 0.21 | –
COc1ccc(Br)cc1CN(C)C12CC3CC(CC(C3)C1)C2 | 0.52 | –
CC12CC3CC(C)(C1)CC(N)(C3)C2 [MEMANTINE] | 0 | –
NC(=O)c1ncn([C@@H]2O[C@H](CO)[C@@H](O)[C@H]2O)n1 | – | inhibition [2]: Active
COc1ccc(Br)cc1CNc1cccc2ccccc12 | 0.19 | –
CC12CC3CC(C)(C1)CC(NCc1ccc(I)cc1)(C3)C2 | 12.5 | Ratio CC50/EC50 [3]: 3.6; EC50 [4]: 38.3 µM; CC50 at 24 h [5]: 137 µM
CO/C1=C\C(C)=C\[C@@H](C)[C@@H](O)[C@@H](C)C/C(C)=C/C=C/[C@H](OC)[C@@H]([C@@H](C)[C@@H](O)[C@H](C)[C@@]2(O)C[C@@H](O)[C@H](C)[C@@H](C(C)C)O2)OC1=O [BAFILOMYCIN A1] | – | EC50 [4]: 0.0006 µM; fold change (FC) [6]: 5.2
Ic1ccc(CNC23CC4CC(CC(C4)C2)C3)cc1 | 6.6 | –
COc1ccc(Br)cc1CN[C@H]1C[C@@H]2CC[C@@]1(C)C2(C)C | 0.4 | –
CC(N)C12CC3CC(CC(C3)C1)C2.Cl (stereo not given) [RIMANTADINE HYDROCHLORIDE] | 0.35 | –
CCCCCCCCCNCc1cc(Br)ccc1OC | 0.26 | –
COc1ccc(Br)cc1/C=N/C12CC3CC(CC(C3)C1)C2 | 0.05 | Activity [7]: inactive
COc1ccc(Br)cc1CN(C(=O)c1ccccc1)C12CC3CC(CC(C3)C1)C2 | 0.25 | –
NC12CC3CC(CC(C3)C1)C2 [AMANTADINE] | 0.3 | –
Brc1ccc(CNC23CC4CC(CC(C4)C2)C3)cc1 | 2.3 | –
COc1ccc(Br)cc1CNCc1ccccc1 | 0 | –
COc1ccc(Br)cc1CNC12CC3CC(CC(C3)C1)C2 | – | Ratio CC50/EC50 [3]: 4.4; Activity [8]: Active; EC50 [4]: 62.9 µM; inhibition [9]: Active; inhibition [2]: Active; Activity [10]: Active; CC50 at 24 h [5]: 277 µM
COc1ccc(Br)cc1C(=O)NC12CC3CC(CC(C3)C1)C2 | 0 | Activity [11]: inactive; Activity [12]: inactive
COc1ccc(Br)cc1CN(C(C)=O)C12CC3CC(CC(C3)C1)C2 | 0.3 | Activity [7]: inactive
COc1ccc(I)cc1CNC12CC3CC(C)(CC(C)(C3)C1)C2 | 35.1 | Ratio CC50/EC50 [3]: 3.6; EC50 [4]: 25.1 µM; CC50 at 24 h [5]: 90.8 µM
COc1ccc(Br)cc1CNc1ccccc1 | 0.19 | –
COc1ccc(Br)cc1CNCCCc1ccccc1 | 0.52 | –
COc1cc(I)ccc1CNC12CC3CC(CC(C3)C1)C2 | 3.6 | –
COc1ccc(Br)cc1CNC1CCCCC1 | 0 | –
COc1ccc(Br)cc1CNC(C)(C)C | 0 | –
COc1ccc(Br)cc1CNC1CC(C)CCC1C(C)C (stereo not given) | 2.2 | –
